Reference: ChEMBL document CHEMBL1154076, “New furanoflavanoids, intestinal alpha-glucosidase inhibitory and free-radical (DPPH) scavenging, activity from antihyperglycemic root extract of Derris indica (Lam.)” (Bioorg Med Chem, 2009)
Active and inactive are the calls of the source. The rule behind the calls is not given here.

Legend:
[1] = Inhibition of rat alpha-glucosidase assessed as p-nitrophenol release at 50 ug/ml
How it was run: (§1)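 Crude enzyme is the sonicated supernatant of rat intestinal acetone powder in normal saline (100:1 w/v). Sample (5 mg/mL DMSO stock) in 100 mM phosphate buffer, pH 6.8, is preincubated 5 min with enzyme. p-Nitrophenyl-α-D-glucopyranoside (5 mM solution) is added, and p-nitrophenol is read at 405 nm after 5 min. Blanks omit substrate; the control is DMSO. Inhibition % = (1 − B/A) × 100. IC50 is taken by log regression over ≥5 dilutions. n = 3.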

[2] = test system: Radical scavenging activity; assay: Antioxidant activity assessed as DPPH radical scavenging activity; format: functional
How it was run: (§2)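 DPPH (0.5 mM solution in absolute ethanol) is mixed with test sample (1 mg/mL DMSO stock) in 0.1 M Tris-HCl, pH 7.4. The mixture is shaken, kept in the dark for 30 min, and read at 517 nm. Scavenging % = (1 − B/A) × 100 versus a no-sample control. SC50 comes from logarithmic regression over at least five dilutions. n = 3.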

[3] = species on record: Rattus norvegicus; assay: Inhibition of rat alpha-glucosidase assessed as p-nitrophenol release; how it was run: as §1
[4] = test system: Radical scavenging activity; assay: Antioxidant activity against DPPH radical assessed as concentration required for 50% scavenging activity; format: functional; how it was run: as §2

| Structure (SMILES) | Inhibition [1] | SC50 [2] | Activity [3] | Scavenging [2] | Activity [4] |
| --- | --- | --- | --- | --- | --- |
| COc1c(C(=O)/C=C(\O)c2ccc3c(c2)OCO3)ccc2occc12 [OVALITENONE] | 29.7% | inactive |  |  |  |
| O=c1cc(-c2ccc(O)c(O)c2)oc2c1ccc1occc12 | 25.6% |  | 335 µM | 55.1% | 84.6 µM |
| COc1ccc2c(=O)c(OC)c(-c3ccc(OC)c(OC)c3)oc2c1 [FISETIN TETRAMETHYL ETHER] | 19.7% | inactive |  |  |  |
| COc1c(C(=O)/C=C(\O)c2ccccc2)ccc2occc12 [PONGAMOL] | 58.2% |  | 104 µM | 11.2% |  |
| O=C(O)c1ccc2c(c1)OCO2 [PIPERONYLIC ACID] | 18.4% |  |  | 2.4% |  |
| COc1c(-c2ccccc2)oc2c(ccc3occc32)c1=O [KARANJIN] | 26.3% | inactive |  |  |  |
| O=c1c(O)c(-c2ccc(O)c(O)c2)oc2c1ccc1occc12 | 37.9% |  |  | 64.9% | 21 µM |
| COc1c(-c2ccc3c(c2)OCO3)oc2cc(O)ccc2c1=O | 36% |  |  | 68.3% | 39 µM |
| COc1cc(O)c2c(=O)cc(-c3ccccc3)oc2c1 [TECHTOCHRYSIN] | 28.7% | inactive |  |  |  |
| COc1ccc(-c2cc(=O)c3c(O)cc(OC)cc3o2)cc1 [APIGENIN DIMETHYLETHER] | 4.4% | inactive |  |  |  |
| COc1c(-c2ccc3c(c2)OCO3)oc2c(ccc3occc32)c1=O [PONGAPIN] | 21.4% | inactive |  |  |  |
| COc1c(-c2ccc3c(c2)OCO3)oc2c3c(ccc2c1=O)OC(C)(C)C=C3 [PONGACHROMENE] | 22.8% | inactive |  |  |  |
| O=c1cc(-c2ccc3c(c2)OCO3)oc2c1ccc1occc12 [PONGAGLABRONE] | 8.6% | inactive |  |  |  |
| COc1c2ccoc2cc2oc(-c3ccccc3)cc(=O)c12 [PINNATIN] | 36.5% | inactive |  |  |  |
